Compounds with a hit are over-represented: about 2.2% of the library has one in this group of screens.
DNMT1 block: DNMT1 (human) enzyme inhibition; inhibition (reported as % activation of signal), % at 10 µM; AID 588458; P26358; DNMT1 molecular beacon, Hinp1I cleavage, fluorescence; 360,000 tested, 0.83% active; in the data active = inhibition above about 50%
Scp-1 inhibitor: inhibitors of human Scp-1 phosphatase; Q9GZU7; inhibition, % at 20 µM; 340,000 tested, 0.88% active; Recombinant Scp1, phosphopeptide, malachite green phosphate absorbance; AID 493091;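 active = inhibition above about 50% at 20 µM, limit read from the data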;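 also: plate controls were DMSO wells with enzyme for no effect and wells lacking enzyme for full effect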
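System: SCP-1 catalytic domain; Reagent: Phospho 17-mer peptide substrate; Doses: one concentration, 20 µM, with 1.0% DMSO; Incubation: 45 min room-temperature reaction, 5 min colour, 30 min stabiliser; Signal: Phosphate-binding colour reagent, absorbance read at 630 nm.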
SUMO1 PPI mod: SUMO1-SIM interaction modulation. P63165. SUMO1 binding to a labelled peptide, TR-FRET, 1 h. inhibition, % at 20 µM. 360,000 tested, 0.33% active. AID 602429; in the data active = inhibition above about 37%
STEP inh: STEP (human) phosphatase inhibition. P54829. recombinant STEP, OMFP fluorogenic substrate, fluorescence. inhibition, % at 20 µM. 360,000 tested, 0.25% active. AID 588621;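 active = inhibition at 20 µM, scaled per plate between control wells, above about 37%, limit read from the data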;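 also: 0% = DMSO with enzyme and substrate and 100% = substrate only without enzyme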
Target sequence (P54829 whole entry, looked up): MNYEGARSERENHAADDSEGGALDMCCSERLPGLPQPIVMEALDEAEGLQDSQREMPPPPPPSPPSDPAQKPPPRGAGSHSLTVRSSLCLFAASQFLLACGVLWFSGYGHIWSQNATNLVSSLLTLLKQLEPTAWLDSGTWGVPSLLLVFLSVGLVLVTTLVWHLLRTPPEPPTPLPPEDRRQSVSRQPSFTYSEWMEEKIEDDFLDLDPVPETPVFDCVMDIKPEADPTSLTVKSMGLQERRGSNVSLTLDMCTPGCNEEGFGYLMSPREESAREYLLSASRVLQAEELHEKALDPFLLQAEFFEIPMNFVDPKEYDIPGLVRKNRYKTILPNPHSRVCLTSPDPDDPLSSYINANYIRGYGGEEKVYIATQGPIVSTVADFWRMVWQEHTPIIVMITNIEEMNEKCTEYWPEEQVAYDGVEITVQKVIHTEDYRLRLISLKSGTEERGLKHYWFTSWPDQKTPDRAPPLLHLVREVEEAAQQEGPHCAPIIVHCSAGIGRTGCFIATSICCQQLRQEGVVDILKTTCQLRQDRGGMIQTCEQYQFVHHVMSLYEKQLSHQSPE
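Assay system: isolated STEP enzyme. Buffer or medium: pH 6.0 Bis-Tris with DTT and Tween 20. Also added: fluorogenic phosphatase substrate OMFP at 25 µM final. Dosing: 20 µM, 1% DMSO. Timing: 20 min reaction, room temperature, in the dark. Measured by: fluorescence intensity, excitation 480 nm, emission 540 nm. Evaluation: normalized % inhibition.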
GRK2 inh: blocks RNA aptamer binding to human GRK2. 330,000 tested, 0.59% active. inhibition of aptamer binding, % at 10 µM. P25098. bead flow cytometry, FAM-aptamer displacement from GRK2;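 active = inhibition of aptamer binding above 40%, roughly 3 SD of noise, on plates passing a quality check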;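 also: median bead fluorescence of bound FAM aptamer so fluorescent compounds give negative values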
LMPTP inh: LMPTP (human) inhibition. recombinant LMPTP-A, OMFP fluorogenic substrate, fluorescence intensity. inhibition, % at 20 µM. 360,000 tested, 0.22% active. AID 651560;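 active = compounds that cut the enzyme signal by at least half of the control window in the single-dose screen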;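 also: plate controls were DMSO wells with enzyme plus substrate for no effect and substrate without enzyme for full effect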
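Test system: LMPTP-A, protein tyrosine phosphatase of low molecular weight; Input: 0.625 nM enzyme; Incubation: 50 min dark incubation at room temperature; Signal: endpoint fluorescence intensity from OMFP dephosphorylation; Read-out basis: % inhibition versus control wells.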
Scp1 confirm: Scp-1 (human) inhibition, single-dose confirmed; shares compounds with Scp-1 inhibitor; recombinant SCP-1 catalytic domain, phosphate release, malachite green absorbance; inhibition, % at 20 µM; 2,500 tested, 61% active; AID 540281;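 also: plate controls were DMSO with enzyme for no effect and buffer wells lacking enzyme for full effect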
Scp-1 MG ctr: interferes with malachite green readout, flagging false Scp-1 hits | 2,500 tested, under 10 active | AID 540313 | Colorimetric interference counterscreen, malachite green absorbance 630 nm | apparent inhibition (interference), % at 20 µM | shares compounds with Scp-1 inhibitor;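 also: compounds added after enzyme reaction finished so only phosphate colour detection is probed; plate controls were DMSO wells with completed Scp-1 reaction for no effect and substrate wells lacking enzyme for full effect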
Scp1 DSF: binds human Scp-1, shifting its melting temperature. 1,500 tested, 25% active. shares compounds with Scp-1 inhibitor. Recombinant SCP1, Sypro Orange thermal shift Tm. thermal shift relative to vanadate control, % at 40 µM;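 active = substances whose mean melting-temperature shift, as a percentage of the reference inhibitor's shift, reaches about 5.3%, limit read from the data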;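 also: 0% = Tm of DMSO wells and 100% = Tm with sodium orthovanadate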
DNMT1 inh conf: DNMT1 inhibition confirmation, single concentration; shares compounds with DNMT1 block; DNMT1 molecular beacon HinP1I cleavage, fluorescence; inhibition, % at 10 µM; 2,300 tested, 8% active; AID 602385;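 active = average inhibition of at least 30% in the single-concentration confirmation test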
Beacon interf: beacon fluorescence artifact counter-screen | shares compounds with DNMT1 block | DNMT1 molecular beacon spectral interference counterscreen, fluorescence 485/520 | activation (fluorescence interference), % at 10 µM | 2,300 tested, 1% active | AID 602387;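 active = activation of at least 30% at 10 µM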;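 also: DNMT1 catalytic domain with a HinP1I cleavage step and a FAM/dabcyl DNA beacon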
STEP conf: confirmation of human STEP phosphatase inhibitors | recombinant STEP, OMFP fluorogenic substrate, fluorescence | shares compounds with STEP inh | inhibition, % at 20 µM | AID 623866 | 520 tested, 32% active; call rule not given here;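 also: 0% = enzyme with substrate plus DMSO and 100% = substrate without enzyme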
* = called active by the depositor; x = not tested or not shown.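 The calls were made as follows, unless noted: active = inhibition of at least 30% at 20 µM; inactive = the rest.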

SMILES | DNMT1 block | Scp-1 inhibitor | SUMO1 PPI mod | STEP inh | GRK2 inh | LMPTP inh | Scp1 confirm | Scp-1 MG ctr | Scp1 DSF | STEP conf | others
N#C/C(=C\c1ccc(OC(=O)c2ccc(Br)s2)cc1)c1nc2ccccc2[nH]1 | 81.6* | 100.8* | 2.8 | 56.6* | 0.0 | 1.9 | 51.9* | 0.1 | 5.5* | 25.8 | DNMT1 inh conf=4.7;Beacon interf=-6.5
O=C(N/N=C/c1ccccc1Cl)c1nc2ccc([N+](=O)[O-])cc2c(=O)[nH]1 | 0.2 | 70.2* | 3.3 | 54.0* | 0.0 | 39.7 | 31.7* | -18.4 | 7.5* | 7.6
COc1ccc(/C=C(\C#N)C(=O)NCCc2ccccc2)cc1OCc1ccccc1 | -9.6 | -23.6 | -0.4 | 0.9 | 0.0 | 5.0 | x | x | x | x
CCCCCc1c(-c2ccc(F)cc2F)ncn1CCc1ccccc1OC | x | x | 9.8 | x | x | 3.8 | x | x | x | x
Cn1cnc(C(=O)N2CCc3ccccc3C2)c1C(=O)N1CCc2ccccc2C1 | 15.6 | 95.3* | -3.1 | -1.9 | 0.0 | -0.2 | 83.3* | -17.5 | -11.7 | x
O=C(O)CSc1ncnc2c1sc1nc(-c3ccccc3)c3c(c12)CCC3 | -0.9 | 78.4* | 30.6 | 48.2* | 1.0 | 2.0 | 52.8* | -11.5 | -9.4 | 33.8
O=C(CSc1nnc(SCc2cccc3ccccc23)s1)N/N=C/c1c[nH]c2ccccc12 | -21.4 | -5.2 | 2.1 | -2.5 | 1.0 | 3.8 | x | x | x | x
O=c1oc2ccccc2cc1-c1ccccc1 | 2.2 | -4.7 | -16.1 | -1.5 | 1.0 | -1.1 | x | x | x | x
O=C1NCCCc2c1oc1cc(Br)c(O)c(Br)c21 | 1.9 | -5.2 | -0.5 | -0.1 | 1.0 | -5.6 | x | x | x | x
COc1ccc(S(=O)(=O)N2CCCCC2c2cc(C(=O)Nc3ccc4c(c3)OCO4)no2)cc1 (stereo not drawn) | -1.9 | x | -0.6 | -1.7 | x | 2.2 | x | x | x | x
O=C(N/N=C/c1cccc([N+](=O)[O-])c1)c1cc2c(ccc3ccccc32)o1 | 44.4 | 98.8* | 4.9 | 98.6* | 0.0 | 64.4* | 68.2* | -12.0 | -10.6 | 32.0
CCCCN(C)c1c(C)nc2ccc(C(=O)Nc3ccc(OC)c(OC)c3)cn12 | -2.7 | x | 3.0 | -1.7 | x | 0.5 | x | x | x | x
CC(=O)c1ccc(S(=O)(=O)Nc2cccc(-n3cnnn3)c2)cc1 | 99.9* | 76.7* | 20.6 | 96.6* | 34.0 | 17.6 | 64.8* | -13.7 | 2.4 | 99.2* | DNMT1 inh conf=17.0;Beacon interf=0.2
CC1=C(C(=O)N2CCCCCC2)CC(CC(=O)NCCN2CCOCC2)C(=O)N1CCC1=CCCCC1 (stereo not drawn) | x | x | -0.1 | x | x | -1.4 | x | x | x | x
O=C1NC(=Nc2cccnc2)S/C1=C/c1ccc(F)cc1 | 2.3 | 87.4* | -5.3 | 61.2* | 0.0 | 14.4 | 50.4* | -9.3 | -32.1 | -1.9
COc1cc(NCCCn2ccc(NC(=O)OCc3ccccc3)nc2=O)cc(OC)c1OC | -22.7 | -10.9 | -1.3 | -0.9 | x | -0.6 | -7.4 | -8.2 | x | x
Nc1cc2c(cc1Br)-c1c(C(=O)O)cccc1C2O (stereo not drawn) | 2.7 | 2.2 | 1.3 | -3.7 | x | -0.8 | x | x | x | x
